Assay: Cytotoxicity against human Hs578T cells assessed as reduction of cell viability after 48 hrs by calcein-AM-based fluorescence analysis
Type: functional
Details: Hs-578T
Summary of the method: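 Cells seeded at 3,000 per well in DMEM with 10% FBS and left overnight at 37 °C. A range of compound concentrations or vehicle was then added for 48 h. Cells were washed with DPBS pH 7.4 and loaded with 2 μM calcein-AM for 30 min at 25 °C. Fluorescence read at ex 490/em 520 nm; viability is given relative to untreated control (100%). Mean ± s.d.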

**Q.** With `COc1cc(-c2n[nH]nc2-c2cc3ccccc3o2)cc(OC)c1OC` as the molecule, how does the GI50 read?
**A.** 20 nM

From ChEMBL document CHEMBL3751743, “Synthesis and anti-cancer screening of novel heterocyclic-(2H)-1,2,3-triazoles as potential anti-cancer agents” (Medchemcomm, 2015)
